Assay outcomes from PubChem.
KLK7 zymogen act = activators of human kallikrein-7 zymogen. P49862. purified proKLK7, EDANS-DABCYL substrate fluorescence; 100% is mature enzyme control, 0% vehicle. activation, % at 7 µM. actives 0.9% (n = 370,000). AID 652039;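 active = activation above the mean of all tested compounds plus 3 SD, computed per campaign excluding outliers beyond control limits, cut at about 13% in these data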
Target sequence (P49862 whole entry, looked up): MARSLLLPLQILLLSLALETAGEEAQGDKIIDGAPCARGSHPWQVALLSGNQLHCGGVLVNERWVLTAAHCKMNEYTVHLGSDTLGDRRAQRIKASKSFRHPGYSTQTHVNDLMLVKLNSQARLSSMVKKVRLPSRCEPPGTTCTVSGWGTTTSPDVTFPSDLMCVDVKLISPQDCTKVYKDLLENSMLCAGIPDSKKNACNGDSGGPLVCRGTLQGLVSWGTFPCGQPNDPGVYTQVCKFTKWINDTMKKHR
proCasp7 act = counter-screen for procaspase-3 activators: activators of human procaspase-7 | activation, % at 8.5 µM | actives 0.093% (n = 330,000) | recombinant procaspase-7, Ac-DEVD-pNA absorbance 405 nm; D23A/D198A/D206A triple mutant, cannot self-cleave; scale: DMSO 0, 5 µM enzyme 100;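 active = percent activation above the screen-wide mean plus 3 SD, cut at about 25% in these data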
Target sequence (P55210 whole entry D23A/D198A/D206A): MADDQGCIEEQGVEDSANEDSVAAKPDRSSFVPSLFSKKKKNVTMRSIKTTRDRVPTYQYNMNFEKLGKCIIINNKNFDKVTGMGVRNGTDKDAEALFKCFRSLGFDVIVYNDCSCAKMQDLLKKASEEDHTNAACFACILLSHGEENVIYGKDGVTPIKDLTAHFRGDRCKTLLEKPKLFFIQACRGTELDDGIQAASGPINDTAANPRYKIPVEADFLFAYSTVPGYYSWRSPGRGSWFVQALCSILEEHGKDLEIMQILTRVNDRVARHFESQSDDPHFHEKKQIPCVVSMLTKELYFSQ
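signal = Epi-absorbance of released pNA at 405 nm, two timepoints | assay system = Uncleavable procaspase-7 mutant enzyme | reagent = Ac-DEVD-pNA substrate, 400 µM as added | times = 1 h enzyme–compound preincubation and 2 h substrate reaction, both 25 °C | benchmarks = low DMSO alone, high DMSO plus 5 µM PC-7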
proCasp3 act = procaspase-3 (human) activation. P42574. recombinant procaspase-3 D3A, Ac-DEVD-pNA absorbance 405 nm. activation, % at 8.5 µM. actives 0.11% (n = 330,000). AID 463141;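 active = activation above the mean of all tested compounds plus 3 SD, cut at about 21% in these data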
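System: Procaspase-3 D3A mutant. Medium: Zinc-free 300 mM NaCl, 50 mM HEPES, 0.01% Triton X-100. Schedule: 1 h preincubation plus 2 h reaction at 25 °C. Measured by: 405 nm absorbance of p-nitroaniline, reads at 0 and 120 min. Read-out: percent activation relative to control range.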
Neddyl block = inhibitors of human cullin neddylation. P61081+Q13564. TR-FRET cullin neddylation, biochemical. calls only at 25 µM. actives 0.58% (n = 360,000). AID 651699; in the data active = inhibition above about 36%
PC3 D3A act = activates human procaspase-3, dual activator counter-screen; shares compounds with proCasp7 act; recombinant PC-3 D3A, Ac-DEVD-pNA absorbance 405 nm; aspartates 9, 28, 175 changed to alanine; 100% = enzyme control; activation, % at 8.5 µM; 290 tested, under 10 active; AID 493114;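 active = mean percent activation across triplicates above a set limit taken from the earlier primary procaspase-3 screen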
Procasp7 act = procaspase-7 (human) activation, dual activator confirmation; shares compounds with proCasp7 act; recombinant procaspase-7, Ac-DEVD-pNA absorbance 405 nm; D23A/D198A/D206A mutant that cannot self-cleave; activation, % at 8.5 µM; 290 tested, under 10 active; AID 493115;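 active = mean activation above a set limit carried over from the earlier primary screen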
A number is an active result; n = inactive; x = no result given. This is a sample that favours compounds with a hit; in the whole collection about 1.6% have one here.

SMILES	KLK7 zymogen act	proCasp7 act	proCasp3 act	Neddyl block	PC3 D3A act	Procasp7 act
COC(=O)c1nn(-c2ccc(OC)cc2)ccc1=O	n	n	n	n	x	x
CN(C)c1ccc(-c2nn3c(-c4ccccc4Cl)nnc3s2)cc1	n	34	n	x	n	n
C=CC[C@@H](CC(=O)N(CCO)Cc1ccccc1)C(=O)N[C@H](C)COC(=O)[C@@H](CC=C)Cc1ccc(F)cc1	n	26.7	n	n	n	n
O=c1c(-c2nc3ccccc3s2)cccn1Cc1ccc(Cl)cc1	n	89.8	123.1	x	n	n
COc1c2occc2cc2ccc(=O)oc12	n	n	n	n	x	x
Cc1nn2c(=O)cc(CSCC(=O)Nc3ccccc3Cl)nc2s1	n	n	n	n	x	x
O=C(C1=NN(c2ccccc2)C2C(=O)N(c3ccccc3)C(=O)C12)c1ccccc1 (stereo not given)	n	40.8	26.3	n	40.3	27.5
c1ccc2c(N3CCCCC3)nc(N3CCCC3)nc2c1	n	n	n	n	x	x
COc1ccccc1N1C(=O)C2C(C(=O)c3ccccc3)=NN(c3ccccc3)C2C1=O (stereo not given)	n	33.0	n	n	25.9	n
Cc1nn(Cc2ccccc2)c(C)c1CNC(=O)[C@H](C)N=C1NS(=O)(=O)c2ccccc21	n	n	n	n	x	x
Cc1ccc(-c2nc3ccc(C)cn3c2Cc2cccc(F)c2)cc1	n	x	x	n	x	x
O=C(Nc1ccccc1)c1ccc(F)c(S(=O)(=O)N2CCOCC2)c1	n	n	n	n	x	x
O=C1C=CC(O)(c2cc(=O)c3c(O)cc(O)cc3o2)C=C1	n	n	n	n	x	x
O=C(C(=O)N1CCN(S(=O)(=O)c2ccc(Cl)cc2)CC1)c1cccc(C(F)(F)F)c1	n	x	x	x	x	x
O=C(CSc1nnc(-c2cccnc2)n1Cc1ccco1)Nc1ccc(F)cc1Cl	n	x	x	x	x	x
O=C(C1=NN(c2ccccc2)C2C(=O)N(c3ccccc3Cl)C(=O)C12)c1ccccc1 (stereo not given)	n	47.5	30.3	n	45.5	34.1
COc1ccc(C2C3=C(CC(C)(C)CC3=O)Nc3c2c(=O)n(C)c(=O)n3C)cc1OC (stereo not given)	n	27	n	n	n	n
NC(=O)c1nsc(C(=O)N(c2ccccc2F)C(C(=O)NCc2ccc(F)cc2)c2ccc(O)cc2)c1N (stereo not given)	n	28	n	n	n	n
CCOP(=O)(OCC)c1nc(-c2cccc3ccccc23)oc1NCCc1ccc(OC)cc1	n	29.5	21.8	x	n	n
COc1ccc(S(=O)(=O)N(CC(=O)O)c2ccccc2)cc1	n	n	n	n	x	x
O=C(Oc1ccc(Cl)c(Cl)c1)C1=CC=CN2CCS(=O)(=O)N=C12	n	n	n	n	x	x
N#Cc1c2c(c(Nc3ccccc3)n3c1nc1ccccc13)CCC2	n	61	n	x	n	n
Cc1cccc(C(=O)Nc2cccc(OC(=O)c3cccc(C)c3)c2)c1	n	n	n	n	x	x
COC(=O)C1=C(C)NC(C)=C(C(=O)OC)C1c1ccc(OC(=O)c2oc3ccccc3c2C)c(OC)c1	n	81	35	x	n	n
COc1ccccc1OCCn1cc(/C=C(\C#N)C(=O)NCc2ccco2)c2ccccc21	n	50	n	n	n	n
SMILES	KLK7 zymogen act	proCasp7 act	proCasp3 act	Neddyl block	PC3 D3A act	Procasp7 act
CCCc1nc(N2CCOCC2)c(C#N)c2c1CCCC2	n	n	n	n	x	x
O=C(Cn1c2ccccc2c(=O)c2ccccc21)Nc1cccc(F)c1	n	93.0	49.8	n	n	n
N#Cc1c(NC(=O)CSc2nc(N)cc(=O)[nH]2)sc2c1CCCC2	n	n	n	n	x	x
C=CCOc1ccc(C2C(C#N)=C(N)N(Nc3ccccc3)C3=C2C(=O)CC(C)(C)C3)cc1OC (stereo not given)	n	35	n	x	n	n
Nc1ccc(-n2c(N)c(C(=O)NCc3ccc4c(c3)OCO4)c3nc4ccccc4nc32)cc1	n	44	n	n	n	n
CCCCNc1c(N)n(CCCC)c(=O)[nH]c1=O	x	n	n	x	x	x
COc1ccc(-c2cc(C(F)(F)F)n3nc(C(=O)NCc4ccco4)cc3n2)cc1	n	41.7	59.8	x	n	n
Cc1c(C(=O)N/N=C/c2ccc(N(C)C)cc2)[nH]c2ccc(Cl)cc12	n	35.5	n	x	n	n
CC(C)(C)C(=O)OC12CCCN(C1)/C(=C/c1ccc(C#N)cc1)C2 (stereo not given)	n	x	x	x	x	x
O=C(Nc1cccnc1)c1sc(Nc2ccccc2)nc1-c1ccccc1	n	28.7	n	x	n	n
O=c1cc(-c2ccc(O)cc2)oc2ccc3ccccc3c12	n	29	22	n	n	n
Cn1c(NCCN2CCCC2)nc2cc(-c3ccsc3)sc2c1=O	n	x	x	n	x	x
CC(C)n1c(CN(C)Cc2ccccc2)nc2c1c(=O)n(C)c(=O)n2C	n	n	n	x	x	x
COc1ccc(-n2nc(C(=O)NCC(=O)Nc3cc(OC)c(OC)c(OC)c3)c3ccccc3c2=O)cc1	n	n	n	n	x	x
O=c1[nH]c(-c2ccccc2)nc2sc(-c3ccccc3)cc12	n	25.7	28.8	x	n	n
N#Cc1c2c(c(Nc3ccc(F)cc3)n3c1nc1ccccc13)CCCC2	n	x	x	x	x	x
CCOc1ccc(C(=O)NCC(=O)NCC(c2ccco2)N2CCCCC2)cc1 (stereo not given)	n	n	n	n	x	x
Cc1ccc2nc3c(cc2c1)c(NC(=O)c1ccco1)nn3CC(C)C	n	63.9	52.2	x	n	n
COc1ccc(C2=NN(Cc3ccccc3)C3C(=O)NC(=O)C23)cc1 (stereo not given)	n	n	n	n	x	x
COc1ccc(/C=N/NC(=O)c2sc3nc(C)cc(C)c3c2N)cc1	n	48.8	n	x	n	n
Cc1ccc(-c2cc(-c3nnc(SCC(=O)N4c5ccccc5Sc5ccccc54)n3N)[nH]n2)cc1	n	x	x	x	x	x
COc1ccc(OC)c(/C=C/C(=O)N2CCN(S(=O)(=O)c3ccc(C)cc3C)CC2)c1	n	32	n	x	n	n
COc1ccc(OC)c(/C=N/NC(=O)c2cc3c(OC)cccc3[nH]2)c1	n	38	n	x	n	n
CCN(CC)c1ccc(C(=O)OCc2cc(=O)oc3cc(O)ccc23)cc1	n	40	32	n	n	n
COc1ccc(S(=O)(=O)N(Cc2ccccc2)c2ccccc2C(=O)Nc2ccccc2C(=O)NCc2ccco2)cc1	n	n	n	n	x	x
COc1ccc(C(=O)N/N=C/c2ccc3cccc(OCc4ccccc4)c3n2)cc1	n	30.1	n	x	n	n
COc1cc(-n2c(N)c(C(=O)NCc3ccco3)c3nc4ccccc4nc32)cc(OC)c1OC	n	43	n	n	n	n
COc1ccc(C2CC(c3ccccc3F)=NN2c2ccc(S(N)(=O)=O)cc2)cc1 (stereo not given)	n	35.5	34.2	x	n	n
